Experimental data as given in ChEMBL document CHEMBL1153412, “Synthesis and anti-hepatitis B virus activities of Matijing-Su derivatives” (Bioorg Med Chem, 2009).
Active and inactive are the calls of the source. The calls are words filed in the database; no cut-off is given here. Square brackets hold non-standard residues; d marks the D form. Peptide text beside a SMILES is read from it. * marks the point of attachment. Phe(4-NO2) = N[C@@H](Cc1ccc([N+](=O)[O-])cc1)C(=O)O; Phe(4-NH2) = Nc1ccc(C[C@H](N)C(=O)O)cc1; Propionyl = CCC(=O)*; Bz = O=C(c1ccccc1)*

Legend:
Hepatitis B virus [1] = assay: Antiviral activity against HBV in human HepG2(2.2.15) cells assessed as inhibition of HBsAg production after 9 days by enzyme immunoassay; format: functional, organism-based
Procedure, shortened: (§1)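 2.2.15 cells seeded at 1.0 × 10⁵ cells/mL in MEM with 10% FBS for 24 h. After attachment, exposed to 50, 25 or 12.25 µg/mL in fresh DMEM, 4 wells per concentration, for 9 d, with medium changed every 3 d. Supernatant HBsAg and HBeAg measured by semiquantitative EIA kits on days 6 and 9. Untreated cells as control. Run twice.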

Hepatitis B virus [2] = assay: Antiviral activity against HBV in human HepG2(2.2.15) cells assessed as inhibition of HBeAg production after 9 days by enzyme immunoassay; format: functional, organism-based; procedure, shortened: as §1
[3] = Cytotoxicity against human HepG2(2.2.15) cells treated for 9 days measured after 24 hrs of last treatment by neutral red uptake assay; format: cell-based; settings: read-out: TC50
Procedure, shortened: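 Confluent 2.2.15 cells treated as for the antiviral assay, 0.2 mL medium per well, with untreated control wells on each plate. Neutral red dye uptake read as absorbance at 510 nm relative to untreated cells, 24 h after day 9 of treatment.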

Hepatitis B virus [4] = assay: Antiviral activity against HBV in human HepG2(2.2.15) cells assessed as inhibition of viral genome replication after 9 days by Southern blot hybridization; format: functional, organism-based; settings: HepG2 2.2.15, 216 h
Procedure, shortened: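 Confluent 2.2.15 cultures in RPMI 1640 with 2% FBS received daily doses, with medium and drug renewed each day. Intracellular HBV DNA quantified by Southern blot hybridization. IC50 calculated by […].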

[5] = Selectivity index, ratio of TC50 for human HepG2(2.2.15) cells to IC50 for HBV

Row | IC50 (Hepatitis B virus [4]) [µM] | SMILES | Activity (Hepatitis B virus [1]) | Activity (Hepatitis B virus [2]) | CC50 at 216 h [3] [µM] | Selectivity Index [5]
1 | 2.33 | O=C(N[C@@H](Cc1ccccc1)C(=O)N[C@H](CO)Cc1ccccc1)c1ccc(Cl)cc1 | inactive | inactive | 65.8 | 28.29
2 |  | CC(=O)Nc1ccc(C[C@@H](CO)NC(=O)[C@H](Cc2ccccc2)NC(=O)c2ccccc2)cc1 | inactive | inactive | 164 | 
3 | 25.4 | O=C(N[C@@H](Cc1ccccc1)C(=O)N[C@@H](Cc1ccccc1)C(=O)O)c1ccccc1 (Bz-Phe-Phe-OH) | inactive | inactive | 313 | 12.36
4 |  | O=C(N[C@@H](Cc1ccc([N+](=O)[O-])cc1)C(=O)N[C@H](CO)Cc1ccccc1)c1ccccc1 | inactive | inactive | 119 | 
5 |  | CCC(=O)Nc1ccc(C[C@H](NC(=O)[C@H](Cc2ccccc2)NC(=O)c2ccccc2)C(=O)O)cc1 (Bz-Phe-[Phe(4-NH2)](Propionyl)-OH) | inactive | inactive | 1150 | 
6 |  | O=C(N[C@@H](Cc1ccccc1)C(=O)N[C@H](CO)Cc1ccccc1)c1ccccc1Cl | inactive | inactive | 382 | 
7 |  | Cc1ccc(C(=O)N[C@@H](Cc2ccccc2)C(=O)N[C@H](CO)Cc2ccccc2)cc1 | inactive | inactive | 1860 | 
8 |  | O=C(N[C@@H](Cc1ccccc1)C(=O)N[C@H](CO)Cc1ccccc1)c1ccccc1 | inactive | inactive | 574 | 
9 |  | O=C(N[C@@H](Cc1ccccc1)C(=O)N[C@H](CO)Cc1ccc([N+](=O)[O-])cc1)c1ccccc1 | inactive | inactive | 117 | 
10 |  | O=C(N[C@@H](Cc1ccccc1)C(=O)N[C@@H](Cc1ccc(O)cc1)C(=O)O)c1ccccc1 (Bz-Phe-Tyr-OH) | inactive | inactive |  | 
11 | 82.4 | Nc1ccn([C@@H]2CS[C@H](CO)O2)c(=O)n1 [LAMIVUDINE] |  |  | 3430 | 41.59
12 | 60.5 | Cc1cccc(C(=O)N[C@@H](Cc2ccccc2)C(=O)N[C@H](CO)Cc2ccccc2)c1 | inactive | inactive | 185 | 3.06
13 |  | CC(=O)Nc1ccc(C[C@H](NC(=O)[C@H](Cc2ccccc2)NC(=O)c2ccccc2)C(=O)O)cc1 (Bz-Phe-[Phe(4-NH2)](Ac)-OH) | inactive | inactive |  | 
14 | 3.94 | CC(=O)Nc1ccc(C[C@H](NC(=O)c2ccccc2)C(=O)N[C@H](CO)Cc2ccccc2)cc1 | inactive | inactive | 93.8 | 23.82
15 | 54.2 | O=C(N[C@@H](Cc1ccc([N+](=O)[O-])cc1)C(=O)N[C@@H](Cc1ccccc1)C(=O)O)c1ccccc1 (Bz-[Phe(4-NO2)]-Phe-OH) | inactive | inactive | 841 | 15.52
